Data: ChEMBL document CHEMBL5104224, “Alkyltriphenylphosphonium turns naphthoquinoneimidazoles into potent membrane depolarizers against mycobacteria” (RSC Med Chem, 2022)
The source made the active and inactive calls. The rule behind the calls is not given here.

Legend:
Cell membrane [1] = test: Induction of cell membrane depolarization in Mycobacterium bovis BCG ATCC 35734 assessed as loss in mitochondrial membrane potential at 4 x MIC90 incubated for 24 hrs by DiOC2(3) dye based fluorescence assay; assay type: subcellular; details: Mycobacterium tuberculosis variant bovis
In short: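 Aliquots taken at selected times and stained with DiOC2(3) (BacLight membrane potential kit). Depolarization read as a fall in red/green fluorescence ratio. CCCP 5 μM positive control, rifampicin 0.08 μM negative control.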

[2] = system: Mycobacterium tuberculosis variant bovis; test: Inhibition of ATP synthesis in Mycobacterium bovis BCG ATCC 35734 assessed as reduction in ATP level at 4 x MIC90 incubated for 15 mins by BacTiter-Glo microbial luminescence assay; assay type: functional
In short: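 Mid-log BCG diluted to OD600 0.1 in complete 7H9 and treated at 4× MIC90. At each time point, culture mixed 1:1 with BacTiter-Glo reagent for 15 min at room temperature in the dark and luminescence read. Background (media + reagent) subtracted. ATP quantified from a calibration curve of 0.1–100 nM ATP in 7H9. Rifampicin negative control.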

Cell membrane [3] = test: Induction of cell envelope stress in Mycobacterium bovis BCG ATCC 35734 expressing piniBAC RFP at 4 x MIC90 after 24 hrs by fluorescence analysis; assay type: subcellular; details: Mycobacterium tuberculosis variant bovis
In short: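 Recombinant M. bovis BCG-piniBAC-RFP at OD600 0.2, incubated with compound for 24 h. Red fluorescence (Ex 587/Em 630 nm) normalized to OD600 to reflect promoter induction. INH (0.1–50 μM) positive control.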

Compound	Activity (Cell membrane [1])	inhibition [2]	Activity (Cell membrane [3])
Cc1nc2c(n1CCCCCCCCCCC[P+](c1ccccc1)(c1ccccc1)c1ccccc1)C(=O)c1ccccc1C2=O	Active	Active	–
CCCCCCC[P+](c1ccccc1)(c1ccccc1)c1ccccc1	Active	Active	–
NNC(=O)c1ccncc1	–	–	Active
CCCCCCCCCCC[P+](c1ccccc1)(c1ccccc1)c1ccccc1	Active	Active	–
Cc1nc2c(n1CCCCCCCCC[P+](c1ccccc1)(c1ccccc1)c1ccccc1)C(=O)c1ccccc1C2=O	Active	Active	–
